Results published in ChEMBL document CHEMBL5247576, “Modulation of autophagy by the novel mitochondrial complex I inhibitor Authipyrin” (Bioorg Med Chem, 2019).
Active and inactive are the calls of the source. The calls are words filed in the database; no cut-off is given here.

Key:
MCF7 [1] = assay: Inhibition of starvation-induced autophagy in human MCF7 cells assessed as reduction of LC3-II lipidation at 1 uM in presence of chloroquine by immunoblotting analysis; assay type: functional, cell-based
Method in brief: (§1)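 Cells were starved in EBSS for the indicated times, with or without chloroquine (50 μM) and compound (1 μM). Cells were then lysed and LC3 lipidation was assessed by immunoblot. n = 3.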

HeLa = assay: Inhibition of starvation-induced autophagy in human HeLa cells assessed as reduction of LC3-II lipidation at 1 uM in presence of chloroquine by immunoblotting analysis; assay type: functional, cell-based; method in brief: as §1
HEK-293T = assay: Inhibition of starvation-induced autophagy in human HEK293T cells assessed as reduction of LC3-II lipidation at 1 uM in presence of chloroquine by immunoblotting analysis; assay type: functional, cell-based; method in brief: as §1
[2] = Inhibition of rapamycin-induced autophagy in human MCF7 cells expressing eGFP-tagged LC3 incubated for 3 hrs in presence of chloroquine by Hoechst staining based fluorescence microscopic analysis; assay type: functional, cell-based
[3] = target: T1, Inactive tyrosine-protein kinase PEAK1 (Homo sapiens, UniProt Q9H792); assay: Inhibition of PEAK1 (unknown origin) at 1 uM relative to control
T1 sequence (Q9H792 whole entry): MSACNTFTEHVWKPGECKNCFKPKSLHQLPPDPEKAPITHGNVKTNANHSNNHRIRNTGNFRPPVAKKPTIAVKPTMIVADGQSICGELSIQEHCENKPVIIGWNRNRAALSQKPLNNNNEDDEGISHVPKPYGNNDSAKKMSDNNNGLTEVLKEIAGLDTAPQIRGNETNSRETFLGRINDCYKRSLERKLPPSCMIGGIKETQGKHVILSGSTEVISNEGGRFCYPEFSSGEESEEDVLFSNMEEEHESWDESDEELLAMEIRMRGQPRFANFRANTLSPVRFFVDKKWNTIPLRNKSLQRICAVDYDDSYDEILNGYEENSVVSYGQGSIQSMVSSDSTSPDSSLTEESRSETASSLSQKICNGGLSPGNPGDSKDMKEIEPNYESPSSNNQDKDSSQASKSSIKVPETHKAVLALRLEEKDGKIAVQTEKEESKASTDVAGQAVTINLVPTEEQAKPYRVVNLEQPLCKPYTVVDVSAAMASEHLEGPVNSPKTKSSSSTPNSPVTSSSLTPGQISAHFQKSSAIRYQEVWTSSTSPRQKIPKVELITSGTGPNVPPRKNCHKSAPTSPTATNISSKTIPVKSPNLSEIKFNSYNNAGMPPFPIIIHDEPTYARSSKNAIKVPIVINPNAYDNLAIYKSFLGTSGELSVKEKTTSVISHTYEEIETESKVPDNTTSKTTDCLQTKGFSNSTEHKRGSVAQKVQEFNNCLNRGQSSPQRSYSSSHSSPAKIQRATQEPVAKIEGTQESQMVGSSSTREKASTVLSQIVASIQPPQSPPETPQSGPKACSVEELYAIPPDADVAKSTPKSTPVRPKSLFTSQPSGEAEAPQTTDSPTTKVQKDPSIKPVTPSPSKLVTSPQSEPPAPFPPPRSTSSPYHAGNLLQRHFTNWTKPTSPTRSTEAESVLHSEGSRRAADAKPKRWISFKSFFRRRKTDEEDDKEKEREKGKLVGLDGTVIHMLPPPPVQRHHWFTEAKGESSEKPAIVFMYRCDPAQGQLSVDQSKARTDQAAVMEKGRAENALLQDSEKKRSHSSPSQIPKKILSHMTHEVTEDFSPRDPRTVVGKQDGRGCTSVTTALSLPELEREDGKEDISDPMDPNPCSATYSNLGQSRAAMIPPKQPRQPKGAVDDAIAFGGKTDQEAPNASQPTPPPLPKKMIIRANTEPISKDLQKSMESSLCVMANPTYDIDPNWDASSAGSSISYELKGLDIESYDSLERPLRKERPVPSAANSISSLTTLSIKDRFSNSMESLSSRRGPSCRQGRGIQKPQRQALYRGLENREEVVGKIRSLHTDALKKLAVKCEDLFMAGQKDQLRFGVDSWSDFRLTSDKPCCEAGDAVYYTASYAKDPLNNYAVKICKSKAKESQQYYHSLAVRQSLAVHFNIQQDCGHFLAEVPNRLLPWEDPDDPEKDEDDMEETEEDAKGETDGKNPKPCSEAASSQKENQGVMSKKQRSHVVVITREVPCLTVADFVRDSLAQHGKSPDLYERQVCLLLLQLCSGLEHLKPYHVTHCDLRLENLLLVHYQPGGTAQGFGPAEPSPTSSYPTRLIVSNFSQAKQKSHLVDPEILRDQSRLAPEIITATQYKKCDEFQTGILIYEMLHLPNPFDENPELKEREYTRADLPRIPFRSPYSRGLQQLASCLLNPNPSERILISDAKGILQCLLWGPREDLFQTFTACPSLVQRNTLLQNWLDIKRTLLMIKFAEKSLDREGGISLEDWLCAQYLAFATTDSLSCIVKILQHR
Method in brief: (§2)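 Single-point kinase profiling run at 1 μM compound against a full kinase panel. Values are percent inhibition of kinase activity.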

[4] = target: Cyclin-dependent kinase 19 (Homo sapiens) (UniProt Q9BWU1); assay: Inhibition of GST-tagged human recombinant CDK11 (1 to 795 residues) expressed in baculovirus expression system at 1 uM relative to control; method in brief: as §2
Cyclin-dependent kinase 19 (Homo sapiens), sequence (Q9BWU1 whole entry, the tested form may be a part): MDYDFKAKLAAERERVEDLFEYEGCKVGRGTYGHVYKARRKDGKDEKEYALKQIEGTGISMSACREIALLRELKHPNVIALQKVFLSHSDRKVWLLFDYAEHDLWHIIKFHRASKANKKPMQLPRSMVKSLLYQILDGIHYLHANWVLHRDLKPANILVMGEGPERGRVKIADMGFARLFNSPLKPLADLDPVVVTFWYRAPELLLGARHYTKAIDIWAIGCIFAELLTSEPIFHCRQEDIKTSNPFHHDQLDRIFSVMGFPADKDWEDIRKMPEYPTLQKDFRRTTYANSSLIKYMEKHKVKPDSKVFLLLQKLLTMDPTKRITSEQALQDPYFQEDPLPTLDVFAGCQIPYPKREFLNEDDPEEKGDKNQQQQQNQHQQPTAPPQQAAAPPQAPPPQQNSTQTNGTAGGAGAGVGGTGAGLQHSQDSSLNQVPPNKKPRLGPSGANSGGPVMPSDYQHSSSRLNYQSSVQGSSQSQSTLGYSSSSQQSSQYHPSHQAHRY

[5] = system: T2, Discoidin domain-containing receptor 2 (Homo sapiens), Q16832 [N456S]; assay: Inhibition of GST/His-tagged human recombinant DDR2 N456S mutant (422 to 855 residues) expressed in baculovirus expression system at 1 uM relative to control
T2 sequence (whole entry): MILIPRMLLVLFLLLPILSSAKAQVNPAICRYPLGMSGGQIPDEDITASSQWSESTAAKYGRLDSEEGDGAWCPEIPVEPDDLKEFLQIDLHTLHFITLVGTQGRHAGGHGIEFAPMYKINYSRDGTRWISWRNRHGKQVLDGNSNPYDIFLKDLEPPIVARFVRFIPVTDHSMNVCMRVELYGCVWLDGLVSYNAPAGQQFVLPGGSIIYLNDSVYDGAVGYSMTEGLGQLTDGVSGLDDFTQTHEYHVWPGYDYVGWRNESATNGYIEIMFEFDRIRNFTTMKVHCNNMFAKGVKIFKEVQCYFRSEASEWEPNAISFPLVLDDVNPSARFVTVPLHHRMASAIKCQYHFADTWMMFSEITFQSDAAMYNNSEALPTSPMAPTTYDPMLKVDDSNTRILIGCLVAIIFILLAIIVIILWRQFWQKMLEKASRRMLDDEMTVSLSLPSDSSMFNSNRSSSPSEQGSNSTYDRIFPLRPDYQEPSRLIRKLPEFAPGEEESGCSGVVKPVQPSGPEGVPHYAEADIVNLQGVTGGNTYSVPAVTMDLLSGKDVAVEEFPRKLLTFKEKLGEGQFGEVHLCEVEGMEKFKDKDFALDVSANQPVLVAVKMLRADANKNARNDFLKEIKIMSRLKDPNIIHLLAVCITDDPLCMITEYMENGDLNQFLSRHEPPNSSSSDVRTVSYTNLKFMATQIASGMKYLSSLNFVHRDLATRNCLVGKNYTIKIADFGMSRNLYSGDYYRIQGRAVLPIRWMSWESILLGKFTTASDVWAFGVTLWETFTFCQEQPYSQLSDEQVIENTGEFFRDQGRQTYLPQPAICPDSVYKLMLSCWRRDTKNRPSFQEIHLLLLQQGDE
Method in brief: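 Single-point kinase panel (SelectScreen) run with the compound at 1 μM. Activity is reported as percent inhibition.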

[6] = target: T3, Serine/threonine-protein kinase haspin (Homo sapiens) (UniProt Q8TF76); assay: Inhibition of GST-tagged human recombinant haspin (471 to 798 residues) expressed in insect cells at 1 uM relative to control; method in brief: as §2
T3 sequence (whole entry): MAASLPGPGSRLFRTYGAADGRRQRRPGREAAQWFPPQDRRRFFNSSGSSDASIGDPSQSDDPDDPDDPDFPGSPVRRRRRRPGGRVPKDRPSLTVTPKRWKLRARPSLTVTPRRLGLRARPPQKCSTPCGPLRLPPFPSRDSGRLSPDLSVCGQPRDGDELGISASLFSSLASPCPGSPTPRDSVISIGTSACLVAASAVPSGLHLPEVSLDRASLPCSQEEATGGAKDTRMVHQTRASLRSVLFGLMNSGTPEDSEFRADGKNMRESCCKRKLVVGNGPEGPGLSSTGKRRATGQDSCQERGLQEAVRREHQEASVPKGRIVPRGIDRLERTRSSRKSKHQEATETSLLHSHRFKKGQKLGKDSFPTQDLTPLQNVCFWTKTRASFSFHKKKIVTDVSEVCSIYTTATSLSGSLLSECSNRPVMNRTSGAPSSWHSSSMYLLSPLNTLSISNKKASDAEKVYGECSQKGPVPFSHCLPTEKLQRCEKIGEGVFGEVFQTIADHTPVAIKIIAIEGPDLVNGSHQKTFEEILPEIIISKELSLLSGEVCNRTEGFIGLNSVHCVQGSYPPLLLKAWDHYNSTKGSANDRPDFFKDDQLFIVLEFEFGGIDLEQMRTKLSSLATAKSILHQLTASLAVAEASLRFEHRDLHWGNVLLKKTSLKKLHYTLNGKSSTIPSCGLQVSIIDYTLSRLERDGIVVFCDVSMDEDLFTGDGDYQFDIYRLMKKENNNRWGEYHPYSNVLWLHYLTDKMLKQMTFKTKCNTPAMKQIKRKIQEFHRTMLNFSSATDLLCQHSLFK

[7] = target: T1, Inactive tyrosine-protein kinase PEAK1; assay: Inhibition of PEAK1 (unknown origin) relative to control; details: concentration not given here
Method in brief: (§3)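 Follow-up on kinases showing more than 50% single-point inhibition. Each kinase was screened against decreasing compound concentrations, with a top concentration of 1 μM, to derive the IC50. Percent inhibition was also reported from this dose-response series.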

[8] = target: Cyclin-dependent kinase 19 (Homo sapiens) (UniProt Q9BWU1); assay: Inhibition of GST-tagged human recombinant CDK11 (1 to 795 residues) expressed in baculovirus expression system relative to control; details: concentration not given here; method in brief: as §3
[9] = system: T2, Discoidin domain-containing receptor 2 (Homo sapiens), Q16832 [N456S]; assay: Inhibition of GST/His-tagged human recombinant DDR2 N456S mutant (422 to 855 residues) expressed in baculovirus expression system relative to control; details: concentration not given here
[10] = target: T3, Serine/threonine-protein kinase haspin (Homo sapiens); assay: Inhibition of GST-tagged human recombinant haspin (471 to 798 residues) expressed in insect cells relative to control; details: concentration not given here; method in brief: as §3
[11] = target: T1, Inactive tyrosine-protein kinase PEAK1; assay: Inhibition of PEAK1 (unknown origin); method in brief: as §3
[12] = target: Discoidin domain-containing receptor 2 (Homo sapiens, UniProt Q16832, N456S); assay: Inhibition of GST/His-tagged human recombinant DDR2 N456S mutant (422 to 855 residues) expressed in baculovirus expression system
Method in brief: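 Kinase profiling panel (SelectScreen). The kinase was tested against decreasing concentrations of the compound, starting at a highest concentration of 1 μM, and IC50 was derived from the dose-response.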

[13] = target: T4, Serine/threonine-protein kinase haspin (Homo sapiens, UniProt Q8TF76); assay: Inhibition of GST-tagged human recombinant haspin (471 to 798 residues) expressed in insect cells; method in brief: as §3
T4 sequence (Q8TF76 whole entry): T3 sequence (whole entry)

MCF7 [14] = assay: Inhibition of mitochondrial complex I in human MCF7 cells expressing LC3 by Seahorse XF plasma membrane permeabilizer analysis; assay type: cell membranes
Method in brief: (§4)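 MCF7/LC3 cells were permeabilized with plasma membrane permeabilizer, then given DMSO, compound (1 μM) or a complex-specific control inhibitor together with that complex's substrates. Oligomycin and antimycin A injections followed. Oxygen consumption rate was read on a Seahorse XF analyzer. Data are mean ± SD, n = 3.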

MCF7 [15] = assay: Inhibition of mitochondrial complex II in human MCF7 cells expressing LC3 by Seahorse XF plasma membrane permeabilizer analysis; assay type: cell membranes; method in brief: as §4
MCF7 [16] = assay: Inhibition of mitochondrial complex IV in human MCF7 cells expressing LC3 by Seahorse XF plasma membrane permeabilizer analysis; assay type: cell membranes; method in brief: as §4
Bos taurus = species on record: Bos taurus; assay: Inhibition of NADH-Coenyme Q reductase in bovine heart mitochondria; details: dose 0.3-10 µM
Method in brief: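 Isolated bovine heart mitochondria were assayed for NADH-coenzyme Q reductase activity across a dose range of compound. Rotenone served as the control inhibitor. Data are mean ± SD, n = 2.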

[17] = Inhibition of starvation-induced autophagy in human MCF7 cells expressing eGFP-tagged LC3 incubated for 3 hrs in presence of chloroquine by automated fluorescence microscopy

O=C(c1ccc2c(c1)OCCO2)C1CCN(c2ncnc3sccc23)CC1
inhibition (MCF7 [1]): Active
inhibition (HeLa): Active
inhibition (HEK-293T): Active
IC50 [2]: 180 nM
inhibition [3]: 83%
inhibition [4]: 70%
inhibition [5]: 58%
inhibition [6]: 51%
inhibition [7]: 68%
inhibition [8]: 47%
inhibition [9]: 38%
inhibition [10]: 33%
IC50 [11]: 620 nM
IC50 [12]: > 1000 nM
IC50 [13]: > 1000 nM
inhibition (MCF7 [14]): Active
inhibition (MCF7 [15]): inactive
inhibition (MCF7 [16]): inactive
inhibition (Bos taurus): Dose-Dependent Effect
IC50 [17]: 20 nM
